ChEMBL document CHEMBL1212913, “Quinazolin-4-one derivatives: A novel class of noncompetitive NR2C/D subunit-selective N-methyl-D-aspartate receptor antagonists” (J Med Chem, 2010)
Calls of active or inactive are those of the source. No cut-off for these calls is given here.

Experiments:
[1] = target: Glutamate NMDA receptor; Grin1/Grin2a (Rattus norvegicus, UniProt P35439+Q00959); experiment: Antagonist activity at rat recombinant NR1-NR2A receptor expressed in Xenopus oocytes at holding potential of -40mV by two-electrode voltage-clamp electrophysiology; format: functional, cell-based, Oocyte; details: read-out: IC50
Glutamate NMDA receptor; Grin1/Grin2a, sequence (Q00959 whole entry, other chains not shown): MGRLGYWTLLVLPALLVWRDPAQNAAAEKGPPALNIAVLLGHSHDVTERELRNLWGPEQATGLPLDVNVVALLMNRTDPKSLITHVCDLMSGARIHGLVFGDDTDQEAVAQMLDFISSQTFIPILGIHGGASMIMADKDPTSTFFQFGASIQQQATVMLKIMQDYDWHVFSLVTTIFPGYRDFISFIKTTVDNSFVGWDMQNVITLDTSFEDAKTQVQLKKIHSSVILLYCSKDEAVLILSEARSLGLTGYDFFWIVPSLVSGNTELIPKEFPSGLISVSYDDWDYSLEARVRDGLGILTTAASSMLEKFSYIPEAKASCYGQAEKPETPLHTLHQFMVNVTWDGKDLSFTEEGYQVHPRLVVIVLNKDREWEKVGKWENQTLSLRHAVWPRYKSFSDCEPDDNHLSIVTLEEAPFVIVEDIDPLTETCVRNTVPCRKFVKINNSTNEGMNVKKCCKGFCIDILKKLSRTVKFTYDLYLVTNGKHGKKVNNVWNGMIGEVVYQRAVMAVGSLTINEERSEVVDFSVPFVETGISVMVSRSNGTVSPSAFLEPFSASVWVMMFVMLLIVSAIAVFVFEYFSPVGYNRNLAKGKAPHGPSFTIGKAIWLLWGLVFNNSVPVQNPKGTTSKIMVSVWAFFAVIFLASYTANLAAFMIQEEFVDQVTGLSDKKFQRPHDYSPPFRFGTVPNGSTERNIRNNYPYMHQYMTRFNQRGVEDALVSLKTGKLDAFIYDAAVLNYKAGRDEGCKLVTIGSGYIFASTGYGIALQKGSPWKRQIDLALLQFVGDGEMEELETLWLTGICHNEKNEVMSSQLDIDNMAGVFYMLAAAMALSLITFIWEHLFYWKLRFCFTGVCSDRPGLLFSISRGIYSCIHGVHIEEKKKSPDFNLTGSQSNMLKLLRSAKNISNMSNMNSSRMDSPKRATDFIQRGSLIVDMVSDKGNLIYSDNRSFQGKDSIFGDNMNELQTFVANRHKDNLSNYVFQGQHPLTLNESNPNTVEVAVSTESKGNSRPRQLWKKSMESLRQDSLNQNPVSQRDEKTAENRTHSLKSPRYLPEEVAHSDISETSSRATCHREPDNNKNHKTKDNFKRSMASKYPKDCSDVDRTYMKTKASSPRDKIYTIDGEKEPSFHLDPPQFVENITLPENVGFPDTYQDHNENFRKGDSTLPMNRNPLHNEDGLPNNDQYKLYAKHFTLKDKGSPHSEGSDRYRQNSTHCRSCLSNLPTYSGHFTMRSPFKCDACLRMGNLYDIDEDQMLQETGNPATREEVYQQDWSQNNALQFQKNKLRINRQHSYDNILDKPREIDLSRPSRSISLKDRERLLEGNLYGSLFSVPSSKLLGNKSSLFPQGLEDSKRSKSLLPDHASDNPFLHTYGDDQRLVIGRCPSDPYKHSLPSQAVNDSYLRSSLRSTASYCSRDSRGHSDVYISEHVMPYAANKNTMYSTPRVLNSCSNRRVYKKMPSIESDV
Method in brief: (§1)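 Oocytes expressing rat NR1-1a with NR2A, NR2B, NR2C or NR2D, clamped at −40 mV in Ba2+/HEPES recording solution pH 7.4, 23°C. Current evoked by 100 μM glutamate plus 30 μM glycine. Final DMSO 0.05-0.5%, 5-7 inhibitor concentrations, ≥4 oocytes each. IC50 from Hill fit of normalized mean composite data. […] Some NR2A oocytes given BAPTA-AM or K-BAPTA.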

Rattus norvegicus [2] = organism: Rattus norvegicus; experiment: Selectivity ratio of IC50 for rat recombinant GLuR1 to IC50 for rat recombinant NR1-NR2D receptor
Method in brief: (§2)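 Ratio of fitted IC50 values, either NR2A/NR2D or GluR1/NR2D, from two-electrode voltage-clamp Hill fits in oocytes. Where noted, calculated from IC50 values rounded to the nearest μM.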

[3] = target: Glutamate NMDA receptor; Grin1/Grin2c (Rattus norvegicus, UniProt P35439+Q00961); experiment: Antagonist activity at rat recombinant NR1-NR2C receptor expressed in Xenopus oocytes at holding potential of -40mV by two-electrode voltage-clamp electrophysiology; format: functional, cell-based, Oocyte; method in brief: as §1
Glutamate NMDA receptor; Grin1/Grin2c, sequence (Q00961 whole entry, other chains not shown): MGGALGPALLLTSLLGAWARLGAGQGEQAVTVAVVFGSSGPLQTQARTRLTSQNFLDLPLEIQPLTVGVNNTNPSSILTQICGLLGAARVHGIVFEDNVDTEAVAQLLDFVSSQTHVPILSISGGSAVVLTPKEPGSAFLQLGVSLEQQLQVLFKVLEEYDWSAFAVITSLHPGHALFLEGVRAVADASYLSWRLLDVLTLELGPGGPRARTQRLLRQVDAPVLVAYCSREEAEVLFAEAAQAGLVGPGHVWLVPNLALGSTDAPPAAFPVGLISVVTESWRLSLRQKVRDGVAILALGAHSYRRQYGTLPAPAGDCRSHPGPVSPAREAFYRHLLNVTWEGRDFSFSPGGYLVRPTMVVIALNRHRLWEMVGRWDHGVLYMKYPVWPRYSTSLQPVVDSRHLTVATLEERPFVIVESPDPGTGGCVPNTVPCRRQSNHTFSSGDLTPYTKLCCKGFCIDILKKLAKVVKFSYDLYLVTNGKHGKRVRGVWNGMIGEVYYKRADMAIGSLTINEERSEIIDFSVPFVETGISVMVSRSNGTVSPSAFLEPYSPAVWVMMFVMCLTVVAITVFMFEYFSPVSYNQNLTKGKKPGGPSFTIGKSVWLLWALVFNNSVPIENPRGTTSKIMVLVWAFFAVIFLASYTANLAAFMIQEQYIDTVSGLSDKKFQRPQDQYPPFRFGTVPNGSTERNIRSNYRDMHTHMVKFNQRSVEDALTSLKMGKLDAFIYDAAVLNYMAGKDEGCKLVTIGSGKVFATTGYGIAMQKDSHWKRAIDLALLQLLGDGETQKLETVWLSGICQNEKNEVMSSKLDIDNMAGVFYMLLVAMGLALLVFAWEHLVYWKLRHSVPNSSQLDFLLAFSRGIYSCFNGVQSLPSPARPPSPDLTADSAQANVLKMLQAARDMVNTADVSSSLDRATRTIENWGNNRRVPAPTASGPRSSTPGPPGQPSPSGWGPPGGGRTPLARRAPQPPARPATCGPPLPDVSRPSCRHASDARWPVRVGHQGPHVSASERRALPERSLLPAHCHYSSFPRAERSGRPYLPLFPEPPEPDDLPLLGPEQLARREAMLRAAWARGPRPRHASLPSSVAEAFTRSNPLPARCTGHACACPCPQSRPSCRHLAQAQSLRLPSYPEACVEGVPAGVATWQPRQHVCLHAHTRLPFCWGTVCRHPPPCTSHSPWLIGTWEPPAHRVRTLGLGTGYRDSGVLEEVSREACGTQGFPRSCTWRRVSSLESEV

[4] = target: Ionotropic glutamate receptor NMDA 1/2D (Rattus norvegicus, UniProt P35439+Q62645); experiment: Antagonist activity at rat recombinant NR1-NR2D receptor expressed in Xenopus oocytes at holding potential of -40mV by two-electrode voltage-clamp electrophysiology; format: functional, cell-based, Oocyte
Method in brief: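 Oocytes expressing rat NR1-1a with NR2A, NR2B, NR2C or NR2D, clamped at −40 mV in Ba2+/HEPES recording solution pH 7.4, 23°C. Current evoked by 100 μM glutamate plus 30 μM glycine. Final DMSO 0.05-0.5%, 5-7 inhibitor concentrations, ≥4 oocytes each. IC50 from Hill fit of normalized mean composite data. Some NR2A oocytes given BAPTA-AM or K-BAPTA.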

Glutamate receptor 1 = Glutamate receptor 1 (Rattus norvegicus, UniProt P19490); experiment: Antagonist activity at rat recombinant GLuR1 expressed in Xenopus oocytes assessed as inhibition of glutamate-induced current by two-electrode voltage-clamp electrophysiology; format: functional, cell-based, Oocyte
Glutamate receptor 1, sequence (P19490 whole entry, the tested form may be a part): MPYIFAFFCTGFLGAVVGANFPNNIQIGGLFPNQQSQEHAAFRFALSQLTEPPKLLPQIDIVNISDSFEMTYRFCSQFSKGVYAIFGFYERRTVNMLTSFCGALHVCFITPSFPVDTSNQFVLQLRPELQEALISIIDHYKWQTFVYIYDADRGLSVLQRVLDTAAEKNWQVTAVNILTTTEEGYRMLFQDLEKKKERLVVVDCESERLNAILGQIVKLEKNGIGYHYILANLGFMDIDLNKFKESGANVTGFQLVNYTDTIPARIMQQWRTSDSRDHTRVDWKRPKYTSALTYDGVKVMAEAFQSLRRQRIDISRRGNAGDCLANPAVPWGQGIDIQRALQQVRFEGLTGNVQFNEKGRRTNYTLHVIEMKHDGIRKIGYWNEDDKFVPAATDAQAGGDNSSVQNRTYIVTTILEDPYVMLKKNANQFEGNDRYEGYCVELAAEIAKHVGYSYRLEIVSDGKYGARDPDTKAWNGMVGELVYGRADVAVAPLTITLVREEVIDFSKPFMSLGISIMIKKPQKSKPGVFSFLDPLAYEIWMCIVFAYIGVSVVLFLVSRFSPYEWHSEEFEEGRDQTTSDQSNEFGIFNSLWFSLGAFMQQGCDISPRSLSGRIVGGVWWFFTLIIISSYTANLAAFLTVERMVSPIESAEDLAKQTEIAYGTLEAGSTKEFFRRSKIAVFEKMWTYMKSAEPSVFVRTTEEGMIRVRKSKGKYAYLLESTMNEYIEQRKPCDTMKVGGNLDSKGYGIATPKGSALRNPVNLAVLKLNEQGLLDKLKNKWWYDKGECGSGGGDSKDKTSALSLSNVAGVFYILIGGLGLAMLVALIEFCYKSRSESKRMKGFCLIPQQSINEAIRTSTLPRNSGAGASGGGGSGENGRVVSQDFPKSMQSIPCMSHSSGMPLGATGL
Method in brief: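 Two-electrode voltage clamp at −40 mV on Xenopus oocytes expressing rat GluR1, perfused with 90 NaCl, 1.0 KCl, 0.5 BaCl2, 0.005 EDTA, 10 HEPES (mM), pH 7.4, 23°C; activated by 100 μM glutamate. From 20 mM DMSO stocks, 5-7 concentrations, ≥4 oocytes each. Hill fit to mean composite curves normalized to control, minimum usually fixed at 0. Response >75% at 100 μM reported as >300 μM.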

[5] = target: Glutamate receptor ionotropic, kainate 2 (Rattus norvegicus, UniProt P42260); experiment: Antagonist activity at rat recombinant GLuR6 expressed in Xenopus oocytes assessed as inhibition of glutamate-induced current by two-electrode voltage-clamp electrophysiology; format: functional, cell-based; details: oocyte
Glutamate receptor ionotropic, kainate 2, sequence (P42260 whole entry): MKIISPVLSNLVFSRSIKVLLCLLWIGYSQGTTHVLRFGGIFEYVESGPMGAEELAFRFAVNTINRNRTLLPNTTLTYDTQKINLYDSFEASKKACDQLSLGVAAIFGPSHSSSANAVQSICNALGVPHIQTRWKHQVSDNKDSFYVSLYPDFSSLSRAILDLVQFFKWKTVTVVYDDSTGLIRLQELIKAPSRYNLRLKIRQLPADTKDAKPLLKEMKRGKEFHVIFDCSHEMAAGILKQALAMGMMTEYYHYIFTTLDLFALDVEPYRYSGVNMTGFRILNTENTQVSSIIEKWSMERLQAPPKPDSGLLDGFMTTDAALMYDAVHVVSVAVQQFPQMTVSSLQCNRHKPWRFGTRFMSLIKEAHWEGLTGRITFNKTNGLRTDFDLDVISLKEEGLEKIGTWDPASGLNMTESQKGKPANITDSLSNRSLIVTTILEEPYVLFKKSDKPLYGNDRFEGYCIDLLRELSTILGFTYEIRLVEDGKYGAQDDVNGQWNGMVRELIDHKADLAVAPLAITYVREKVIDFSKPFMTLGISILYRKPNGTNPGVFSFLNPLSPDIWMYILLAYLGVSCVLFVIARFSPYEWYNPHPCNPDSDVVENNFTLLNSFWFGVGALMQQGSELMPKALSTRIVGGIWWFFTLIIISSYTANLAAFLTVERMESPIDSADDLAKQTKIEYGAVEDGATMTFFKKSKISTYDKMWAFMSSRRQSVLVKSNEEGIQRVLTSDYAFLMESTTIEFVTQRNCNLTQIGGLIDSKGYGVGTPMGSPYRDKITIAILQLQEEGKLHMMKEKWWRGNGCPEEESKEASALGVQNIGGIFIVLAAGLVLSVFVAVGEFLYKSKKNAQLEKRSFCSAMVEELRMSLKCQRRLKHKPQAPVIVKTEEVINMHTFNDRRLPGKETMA
Method in brief: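 Rat GluR6 expressed in Xenopus oocytes, pretreated with 10 μM concanavalin A for 10 min, then activated by 100 μM glutamate. Cells were held at −40 mV in 90 mM NaCl, 1.0 KCl, 0.5 BaCl2, 0.005 EDTA and 10 HEPES, pH 7.4, at 23°C. Compounds were diluted from 20 mM DMSO stocks, final DMSO 0.05-0.5%. Concentration-effect curves were recorded.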

[6] = target: Glutamate NMDA receptor; Grin1/Grin2b (Rattus norvegicus, UniProt P35439+Q00960); experiment: Antagonist activity at rat recombinant NR1-NR2B receptor expressed in Xenopus oocytes at holding potential of -40mV by two-electrode voltage-clamp electrophysiology; format: functional, cell-based, Oocyte; details: read-out: IC50; method in brief: as §1
Rattus norvegicus [7] = organism: Rattus norvegicus; experiment: Selectivity ratio of IC50 for rat recombinant NR1-NR2A receptor to IC50 for rat recombinant NR1-NR2D receptor; method in brief: as §2
[8] = target: T1, Ionotropic glutamate receptor NMDA 1/2D (Rattus norvegicus) (UniProt P35439+Q62645); experiment: Antagonist activity at rat recombinant NR1-NR2D receptor expressed in Xenopus oocytes at 10 uM at holding potential of -40mV by two-electrode voltage-clamp electrophysiology; format: functional, cell-based; details: Oocyte
[9] = target: T1, Ionotropic glutamate receptor NMDA 1/2D (Rattus norvegicus); experiment: Antagonist activity at rat recombinant NR1-NR2D receptor expressed in Xenopus oocytes at 10 uM at holding potential of +40mV by two-electrode voltage-clamp electrophysiology; format: functional, cell-based; details: Oocyte
[10] = target: T1, Ionotropic glutamate receptor NMDA 1/2D (Rattus norvegicus); experiment: Antagonist activity at rat recombinant NR1-NR2D receptor expressed in Xenopus oocytes at 30 uM at holding potential of -40mV by two-electrode voltage-clamp electrophysiology in presence of up to 1000/300 uM of glutamate/glycine; format: functional, cell-based; details: Oocyte
Method in brief: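 NR1/NR2D oocytes held at −40 mV. Inhibition by 30 μM compound was compared with glutamate/glycine at 100/30 μM and raised to 1000/300 μM, to test whether higher agonist surmounts block. n=4.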

| IC50 [6] | Activity [8] | Activity [9] | Activity [10] | Compound | IC50 [1] | Ratio IC50 (Rattus norvegicus [2]) | IC50 [3] | IC50 [4] | IC50 (Glutamate receptor 1) | IC50 [5] | Ratio IC50 (Rattus norvegicus [7]) |
| --- | --- | --- | --- | --- | --- | --- | --- | --- | --- | --- | --- |
| – | – | – | – | COc1cccc(-n2c(/C=C/c3ccc([N+](=O)[O-])cc3)nc3ccccc3c2=O)c1 | > 300 µM | 1 | > 300 µM | > 300 µM | > 300 µM | Not Active | – |
| – | – | – | – | COc1ccccc1-n1c(/C=C/c2cccc([N+](=O)[O-])c2)nc2ccccc2c1=O | > 300 µM | 1 | > 300 µM | > 300 µM | > 300 µM | Not Active | – |
| 235 µM | – | – | – | O=C(O)c1ccccc1-n1c(/C=C/c2cccc([N+](=O)[O-])c2)nc2ccccc2c1=O | > 300 µM | – | 258 µM | 148 µM | > 300 µM | Not Active | – |
| 30 µM | Active | Active | Active | O=C(O)c1ccc(-n2c(/C=C/c3cccc([N+](=O)[O-])c3)nc3ccccc3c2=O)cc1 | 21 µM | – | 12 µM | 9 µM | 32 µM | Not Active | – |
| 20 µM | – | – | – | O=C(O)c1cccc(-n2c(/C=C/c3ccccc3[N+](=O)[O-])nc3ccccc3c2=O)c1 | 17 µM | – | 8 µM | 7 µM | 5 µM | Not Active | – |
| 93 µM | – | – | – | O=C(O)c1ccc(-n2c(/C=C/c3ccc([N+](=O)[O-])cc3)nc3ccccc3c2=O)cc1 | 64 µM | – | 15 µM | 15 µM | > 300 µM | Not Active | – |
| 69 µM | – | – | – | O=C(O)c1cccc(-n2c(/C=C/c3cccc([N+](=O)[O-])c3)nc3ccccc3c2=O)c1 | 100 µM | – | 19 µM | 15 µM | 32 µM | Not Active | – |
| – | – | – | – | COc1cccc(-n2c(/C=C/c3ccccc3[N+](=O)[O-])nc3ccccc3c2=O)c1 | > 300 µM | 1 | > 300 µM | > 300 µM | > 300 µM | Not Active | – |

| Compound | IC50 [6] | Activity [8] | Activity [9] | Activity [10] | IC50 [1] | Ratio IC50 (Rattus norvegicus [2]) | IC50 [3] | IC50 [4] | IC50 (Glutamate receptor 1) | IC50 [5] | Ratio IC50 (Rattus norvegicus [7]) |
| --- | --- | --- | --- | --- | --- | --- | --- | --- | --- | --- | --- |
| COc1cccc(-n2c(/C=C/c3cccc([N+](=O)[O-])c3)nc3ccccc3c2=O)c1 | 262 µM | – | – | – | > 300 µM | 2 | 205 µM | 186 µM | > 300 µM | Not Active | 2 |
| COc1ccccc1-n1c(/C=C/c2ccc([N+](=O)[O-])cc2)nc2ccccc2c1=O | > 300 µM | – | – | – | > 300 µM | 1 | > 300 µM | 290 µM | > 300 µM | Not Active | > 1 |
| COc1ccc(-n2c(/C=C/c3ccc([N+](=O)[O-])cc3)nc3ccccc3c2=O)cc1 | 98 µM | – | – | – | > 300 µM | – | 181 µM | 221 µM | > 300 µM | Not Active | – |
| COc1ccccc1-n1c(/C=C/c2ccccc2[N+](=O)[O-])nc2ccccc2c1=O | 7 µM | – | – | – | 4 µM | – | 4 µM | 5 µM | 14 µM | Not Active | – |
